Assay results from PubChem BioAssay AID1442 (PCMD, 2008).
Activity calls are given as the source filed them.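 Rule for the calls: active = maximum enhancement above 22% with a fitted EC50 greater than zero; inactive = the rest.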

Tested on: mutant MDM2 reporter cells, luciferase luminescence enhancement, 2 h
Assay: mutant MDM2 reporter signal enhancers, dose response, cell-based, luciferase luminescence (AID 1442)
Details: not given
Method in brief: (§1)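 Material: MDM2-luciferase fusion reporter cells. Incubation: compound exposure of 2 h at 37 °C. Measured by: luminescence. Evaluation: blank-corrected % enhancement vs untreated cells. Control set: cells without compound as reference, wells for blank correction.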

Compound	EC50
CC1=NN(c2cccc(C(=O)O)c2)C(=O)/C1=C\C=C/c1ccccc1	92.9 µM
CCOC(=O)/C=C/C(=O)Nc1ccccc1-c1ccccc1NC(=O)/C=C/C(=O)OCC	1320 µM
COc1ccc(NC(=O)/C(Cl)=C(/Cl)S(=O)Cc2ccc(Cl)cc2)cn1 (configuration not stated)	0.46 µM
CC(C)c1ccc(OCc2cccc(C(=O)N/N=C/c3cccnc3)c2)cc1	200 µM (inactive)
C=CS(=O)(=O)c1ccc(Oc2ccc(S(=O)(=O)C=C)cc2)cc1	1.5 µM
CC(C)c1ccc2c(c1)C1(NN=C(c3ccccc3)S1)C(=O)N2 (configuration not stated)	1.42 µM
O=C(/C=C/c1cccnc1)/C=C/c1cccnc1	0.58 µM
O=C(/C=C/c1cccc([N+](=O)[O-])c1)n1cnc2ccccc21	1.72 µM
Cc1ccc2c(c1)c1ccc3c(c1n2C)C(=O)C=CC3=O	1.83 µM
C=C1C(=O)O[C@@H]2C[C@@H](C)[C@@H]3C=CC(=O)[C@@]3(C)[C@@H](O)[C@H]12	1.11 µM
CN(C)c1nc(=NCc2ccco2)ss1	0.1 µM
Nc1cccc2c1C(=O)N(C(=O)/C=C/c1cccc(Br)c1)C2=O	16.5 µM
COC(=O)CSC1=C(C#N)C(=O)NC(c2ccccc2)S1 (configuration not stated)	4.1 µM
COc1cccc(OC)c1C(=O)NNC(=O)c1cccc(COc2ccc3c(c2)CCC3)c1	562 µM (inactive)
C=CCSc1nc2ccccc2n1C(=O)/C=C/c1cc(OC)c(OC)c(OC)c1	1.16 µM
COc1cc(/C=C2\COC/C(=C\c3cc(OC)c(OC)c(OC)c3)C2=O)cc(OC)c1OC	648 µM
COc1ccc(CS(=O)/C(Cl)=C(/Cl)C(=O)Nc2ccc(OC)nc2)cc1 (configuration not stated)	3.41 µM

Compound	EC50
CN(C)C(=S)SSC(=S)N(C)C	0.08 µM
Cc1cccc2c1c1ccc3c(c1n2C)C(=O)C=CC3=O	1.43 µM
CN(C(=O)c1cccc(COc2ccc(Cl)cc2Cl)c1)c1ccccc1	15.6 µM (inactive)
CCOC(=O)C1=C(c2ccccc2)O/C(=C(/C#N)C(F)(F)F)S1	40.8 µM
Cc1cc(C)nc(S/C=C/C(=O)c2ccccc2)n1	0.79 µM
Cc1cc(C)nc(S/C=C/C(=O)c2ccc(F)cc2)n1	2.67 µM
CCN(CC)c1ccc(/C=C2\C(=O)c3ccc(C(=O)O)cc3C2=O)cc1	216 µM (inactive)
COc1ccc(NC(=O)/C(Cl)=C(/Cl)S(=O)Cc2ccc(C)cc2)cn1 (configuration not stated)	0.84 µM
CCN1C/C(=C/c2ccc(OC)c(O)c2)C(=O)/C(=C/c2ccc(OC)c(O)c2)C1	888 µM
O=C(Cn1ncc(Cl)c(Cl)c1=O)NCC1CCCCC1	2.08 µM
COCCNC(=O)/C(C#N)=C/c1cccc(/C=C(\C#N)C(=O)NCCOC)c1	0.73 µM
CC(C)CC(=O)/C=C/n1c(=S)oc2ccccc21	4.79 µM
CCSc1nc2ccccc2n1C(=O)/C=C/c1ccc(OC)c(OC)c1	1.13 µM
CCOC(=O)N1C/C(=C\c2ccccc2)C(=O)/C(=C/c2ccccc2)C1	1.94 µM
CC(NC(=O)Cn1ncc(Cl)c(Cl)c1=O)C12CC3CC(CC(C3)C1)C2 (configuration not stated)	41.6 µM
CCSc1nc2ccccc2n1C(=O)/C=C\c1ccc(OC)c(OC)c1	1630 µM

Tested on: not listed separately
Assay: as above
Details: mutant MDM2 reporter cells, luciferase luminescence enhancement, 2 h; stronger effect = higher value
Method in brief: as §1

Compound	maximum enhancement
COc1ccccc1-c1cc(SC)c(C#N)c(=O)o1	18% (inactive)
Cc1ccc(C=C2C(Cl)=C(Cl)C(Cl)=C2Cl)cc1	10.2% (inactive)
O=C1C(Cl)=C(N2CCCCC2)C(=O)C(Cl)=C1c1cnc(N2CCCCC2)s1	16.3% (inactive)
CCN(CC)c1ccc(/C=C2/C(=O)c3ccc(C(=O)O)cc3C2=O)cc1	15.6% (inactive)
